This is a sample that favours compounds with a hit; in the whole collection about 2.1% have one here.
E coli RNAP – blocks E. coli RNA polymerase transcription; fluorescence transcription assay; inhibition, %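 (tested at 10 µM)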; 62,000 compounds, 0.2% hits; in the data active = inhibition above about 20%
SF1 activator – SF-1 (human) activation; CHO-K1 Gal4-SF-1 LBD luciferase reporter; % increase over DMSO SF-1-specific signal; Q13285; 65,000 compounds, 1.9% hits; activation, % at 10 µM;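 active = activation above the mean activation of all tested compounds plus 3 SD, cut at about 50% in these data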
Target sequence (Q13285 whole entry, looked up, the tested form may be a part): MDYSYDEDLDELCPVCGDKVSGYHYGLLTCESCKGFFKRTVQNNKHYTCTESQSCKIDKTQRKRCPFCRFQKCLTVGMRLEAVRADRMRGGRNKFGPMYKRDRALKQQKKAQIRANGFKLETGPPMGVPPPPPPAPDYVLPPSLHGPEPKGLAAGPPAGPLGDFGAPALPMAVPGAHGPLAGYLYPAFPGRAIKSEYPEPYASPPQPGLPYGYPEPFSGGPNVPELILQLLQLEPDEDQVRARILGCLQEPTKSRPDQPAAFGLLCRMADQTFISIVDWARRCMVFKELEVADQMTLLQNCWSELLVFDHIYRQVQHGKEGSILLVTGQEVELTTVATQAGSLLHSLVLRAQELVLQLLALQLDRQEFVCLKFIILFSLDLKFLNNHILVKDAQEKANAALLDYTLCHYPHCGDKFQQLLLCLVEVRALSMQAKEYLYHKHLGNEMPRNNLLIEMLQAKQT
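Material: CHO-K1 cells with Gal4–hSF-1 LBD chimera plus Gal4-driven luciferase / Input: 4,000 CHO-K1 cells per well / Incubation: compound exposure 20 h at 37 °C / Signal: luminescence read 15 min after SteadyLite luciferase reagent, after room-temperature equilibration / Read-out: percent activation versus DMSO / Benchmarks: DMSO negative control and −SF1 background wells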
MT1-MMP txn act – activates MT1-MMP transcription; HT1080 MT1-MMP promoter luciferase reporter, luminescence, overnight; hits give high values; activation factor at 10 µM; 86,000 compounds, 0.16% hits;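 active = activation factor of at least 2 for MT1-MMP transcription at 10 µM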
RORA act – RORA (human) activation; P35398; CHO-K1 Gal4-RORA LBD luciferase reporter, luminescence; percent increase over mock-subtracted basal signal; activation, % at 10 µM; 65,000 compounds, 1.5% hits; AID 560;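 active = activation above the mean of all tested compounds plus 3 SD, cut at about 49% in these data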
TNAP act DEA – activators of human TNAP at intermediate phosphate acceptor. P05186. 64,000 tested, under 10 active. purified TNAP, CDP-star luminescence, 100 mM DEA, 30 min; hits give high values; scale: 0 levamisole-inhibited, 1 vehicle-only enzyme. activation factor at 20 µM. AID 813;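 active = activation factor of at least 2 at 20 µM, relative to controls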
Numbers stand for hits.

For CC(C)(C)OC(=O)N1CCC(C(=O)N[C@@H](Cc2ccccc2)C(=O)O)CC1 the results were MT1-MMP txn act inactive.
For COC(=O)c1ccc(NC(=O)c2cc3sccc3n2C)cc1 the results were MT1-MMP txn act inactive.
COC(=O)c1[nH]c2cc(C)ccc2c1NC(=O)CN1CCCc2ccccc21 was read as E coli RNAP inactive, SF1 activator inactive, MT1-MMP txn act 2.2, RORA act inactive and TNAP act DEA inactive.
`COc1ccc(-c2nn(-c3ccccc3)cc2CO)cc1OC` gave E coli RNAP inactive, SF1 activator inactive, MT1-MMP txn act inactive, RORA act inactive and TNAP act DEA inactive.
Screening Cn1c(SCc2ccccc2Cl)nnc1-c1cnccn1 returned E coli RNAP inactive, SF1 activator 56, MT1-MMP txn act inactive, RORA act 52 and TNAP act DEA inactive.
Screening O=C(CSCc1cccc(F)c1)N1CCN(c2ccccc2)CC1 returned E coli RNAP inactive, SF1 activator inactive, MT1-MMP txn act inactive, RORA act 52.6 and TNAP act DEA inactive.
COc1ccc(C(CNC(=O)COc2ccccc2C#N)N2CCOCC2)cc1 (stereo unspecified) was read as E coli RNAP inactive, SF1 activator inactive, MT1-MMP txn act inactive, RORA act inactive and TNAP act DEA inactive.
CCN(CC)C(=O)CSc1nc(O)c(Cc2ccccc2)c(=O)n1-c1ccccc1 was read as MT1-MMP txn act inactive.
Screening Cc1ccc(N2C(=O)c3ccc(N)cc3C2=O)cc1 returned E coli RNAP inactive, SF1 activator inactive, MT1-MMP txn act inactive, RORA act 55 and TNAP act DEA inactive.
For CC1(C)CC(=O)C=C(NCCN2CCN(C(=O)Nc3ccc(Cl)c(Cl)c3)CC2)C1 the results were E coli RNAP inactive, SF1 activator inactive, MT1-MMP txn act inactive, RORA act inactive and TNAP act DEA inactive.
`CCOC(=O)c1ccc(-n2nc(C(F)(F)F)c3c(C)cc(=O)oc32)cc1` gave MT1-MMP txn act inactive.
`Cc1c(C(=O)Nc2nnc(C(F)(F)F)s2)oc2ccccc12` gave E coli RNAP inactive, SF1 activator inactive, MT1-MMP txn act inactive, RORA act inactive and TNAP act DEA inactive.
`COC(=O)Nc1ccc(S(=O)(=O)N2CCCc3ccccc32)cc1` gave E coli RNAP inactive, SF1 activator inactive, MT1-MMP txn act inactive, RORA act 53.4 and TNAP act DEA inactive.
For CCc1nnc2c3cnn(-c4ccccc4)c3ncn12 the results were E coli RNAP inactive, SF1 activator inactive, MT1-MMP txn act inactive, RORA act 83 and TNAP act DEA inactive.
For Cc1ccc(-c2nc(-c3cccnc3)no2)cc1 the results were E coli RNAP inactive, SF1 activator 56, MT1-MMP txn act inactive, RORA act inactive and TNAP act DEA inactive.
For COC(=O)[C@@H]1C[C@H]1[C@@H](NC(C)=O)c1ccccc1 the results were MT1-MMP txn act inactive.
CCOC(=O)c1ccc(CNC(=O)c2cc3cccc(OC)c3oc2=O)o1 was read as E coli RNAP inactive, SF1 activator inactive, MT1-MMP txn act inactive, RORA act inactive and TNAP act DEA inactive.
For Cn1c2ccccc2c2ncn(CCCN3CCOCC3)c(=O)c21 the results were E coli RNAP inactive, SF1 activator inactive, MT1-MMP txn act inactive, RORA act inactive and TNAP act DEA inactive.
For CCCCc1cc(O)c(CCCC)c(O)c1 the results were E coli RNAP inactive, SF1 activator inactive, MT1-MMP txn act inactive, RORA act 49.9 and TNAP act DEA inactive.
COc1ccc(-c2nnc(-c3ccc(OCC(C)C)cc3)o2)cc1 was read as MT1-MMP txn act inactive.
For COc1ccc(C(O)P(=O)(OC2CCCCC2)c2ccc(N(C)C)cc2)cc1OC (stereo unspecified) the results were E coli RNAP inactive, SF1 activator inactive, MT1-MMP txn act inactive, RORA act inactive and TNAP act DEA inactive.
`COC(=O)CNc1c(-c2ccccn2)nc2ccc(Br)cn12` gave E coli RNAP inactive, SF1 activator 69.3, MT1-MMP txn act inactive, RORA act 59.8 and TNAP act DEA inactive.
c1ccc(CSCc2cn3ccsc3n2)cc1 was read as E coli RNAP inactive, SF1 activator 54, MT1-MMP txn act inactive, RORA act 58 and TNAP act DEA inactive.
Screening CCOCc1nc(N)[nH]c(=O)c1Cc1ccc(OC(C)C)cc1 returned E coli RNAP inactive, SF1 activator inactive, MT1-MMP txn act inactive, RORA act inactive and TNAP act DEA inactive.
`CCCOc1cccc(C2C(C(=O)c3ccc(C)o3)=C(O)C(=O)N2CCCN(C)C)c1` (stereo unspecified) gave E coli RNAP inactive, SF1 activator inactive, MT1-MMP txn act inactive, RORA act inactive and TNAP act DEA inactive.
For CCN(CC)c1ccc2cc(C(C)=O)c(=O)oc2c1 the results were MT1-MMP txn act inactive.
COC(=O)CSc1nc2cc(C)ccc2cc1C#N was read as E coli RNAP inactive, SF1 activator 100, MT1-MMP txn act 2, RORA act inactive and TNAP act DEA inactive.
Cn1c(SCc2ccccc2)nnc1-c1ccc2c(c1)OCO2 was read as E coli RNAP inactive, SF1 activator inactive, MT1-MMP txn act inactive, RORA act 55 and TNAP act DEA inactive.
`N#Cc1ccc(CSc2nnc(Nc3ccccc3)s2)cc1` gave E coli RNAP inactive, SF1 activator inactive, MT1-MMP txn act inactive, RORA act inactive and TNAP act DEA inactive.
Screening O/N=C/c1cn(-c2ccccc2)nc1-c1ccc2c(c1)OCCO2 returned MT1-MMP txn act inactive.
`Cc1ccc(Nc2nc(N)nc(CN3CCN(C)CC3)n2)cc1` gave E coli RNAP 21, SF1 activator inactive, MT1-MMP txn act inactive, RORA act inactive and TNAP act DEA inactive.
`CC(C)(CC(=O)O)Cc1nc(-c2ccc(Cl)cc2)no1` gave E coli RNAP inactive, SF1 activator 62.8, MT1-MMP txn act inactive, RORA act inactive and TNAP act DEA inactive.
For COc1cccc(CC(NC(C)=O)C(=O)NC2CCN(c3c4c(nc5ncnn35)CCC4)CC2)c1 (stereo unspecified) the results were E coli RNAP inactive, SF1 activator 72, MT1-MMP txn act inactive, RORA act inactive and TNAP act DEA inactive.
For C[C@]1(C(=O)NCC2CC2)C=C[C@@H](Cc2ccccc2)N1C(=O)c1ccccc1 the results were MT1-MMP txn act inactive.
`Cc1cccc(-n2ncc3c(NC4CCCCC4)ncnc32)c1` gave E coli RNAP inactive, SF1 activator inactive, MT1-MMP txn act inactive, RORA act inactive and TNAP act DEA inactive.
COc1cc(-c2nc(-c3cccc(C)c3)no2)cc(OC)c1OC was read as E coli RNAP inactive, SF1 activator inactive, MT1-MMP txn act inactive, RORA act inactive and TNAP act DEA inactive.
Cc1ccc(C)c(C(=O)NCc2ccncc2)c1 was read as E coli RNAP inactive, SF1 activator inactive, MT1-MMP txn act inactive, RORA act inactive and TNAP act DEA inactive.
`COc1cc(OC)cc(-c2nc3cc(C)ccc3o2)c1` gave E coli RNAP inactive, SF1 activator 72, MT1-MMP txn act inactive, RORA act 57 and TNAP act DEA inactive.
Screening CCN(CC)c1ccc(C=N/C(C#N)=C(\N)C#N)cc1 returned E coli RNAP inactive, SF1 activator 56.8, MT1-MMP txn act inactive, RORA act inactive and TNAP act DEA inactive.
